Activity calls are given as the source filed them. The calls are words filed in the database; no cut-off is given here.
Columns and labels:
Rattus norvegicus [1] = assay: Antihyperlipidemic activity in HFD-induced hyperlipidemic Charles Foster rat assessed as decrease in liver triglyceride level at 100 mg/kg, po administered for 4 weeks relative to control; type: functional; parameters: scale not given: the % may be the effect or the level left
Outline: (§1)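 Adult male Charles Foster rats (200−225 g), high-fat diet 4 weeks, then diet plus daily dosing 4 more weeks; overnight fast, sacrifice, liver washed in cold 0.15 M KCl and held at 4 °C. Lipids extracted from liver homogenate in CHCl3/CH3OH (2:1 v/v), TC, PL and TG read in mg/g; pooled data from 6 rats/group, mean ± SD.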

Rattus norvegicus [2] = assay: Antihyperlipidemic activity in HFD-induced hyperlipidemic Charles Foster rat assessed as decrease in plasma VLDL-total cholesterol level at 100 mg/kg, po administered for 4 weeks relative to control; type: functional; parameters: scale not given: the % may be the effect or the level left
Outline: (§2)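 After 4 weeks high-fat feeding plus 4 weeks daily dosing, overnight fast, retro-orbital blood into EDTA tubes. Serum split into VLDL, LDL and HDL by polyanionic precipitation; each fraction assayed for TC, PL, TG and apoprotein (mg/dL plasma). Pooled data from 6 rats/group, mean ± SD, dosed groups compared with high-fat group.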

Rattus norvegicus [3] = assay: Antihyperlipidemic activity in Triton WR-1339-induced hyperlipidemic rat assessed as increase in LCAT enzyme level at 100 mg/kg, po; type: functional
Outline: (§3)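 Triton WR-1339 given to rats to induce hyperlipidemia; oral dosing. Plasma TC, PL, TG in mg/dL; PHLA as […]/h/mL plasma. Mean ± SD of six rats; Triton group compared with control, Triton plus dosed group compared with Triton group.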

Rattus norvegicus [4] = assay: Antihyperlipidemic activity in Triton WR-1339-induced hyperlipidemic rat assessed as decrease in plasma phospholipid level at 100 mg/kg, po relative to control; type: functional; parameters: scale not given: the % may be the effect or the level left; outline: as §3
Rattus norvegicus [5] = assay: Antihyperlipidemic activity in Triton WR-1339-induced hyperlipidemic rat assessed as increase in LCAT enzyme level at 150 mg/kg, po; type: functional
Outline: (§4)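 Separate set of Triton WR-1339-induced hyperlipidemic rats, oral doses of 50, 100 and 150 mg/kg. Plasma TC, PL, TG in mg/dL; PHLA as […]/h/mL plasma. Mean ± SD of six rats versus Triton group.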

Rattus norvegicus [6] = assay: Antihyperlipidemic activity in HFD-induced hyperlipidemic Charles Foster rat assessed as reactivation of LPL activity at 100 mg/kg, po administered for 4 weeks relative to control; type: functional
Outline: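 Male Charles Foster rats fed high-fat diet 4 weeks, then diet plus daily dosing 4 weeks. Liver homogenized (10% w/v) in cold 100 mM phosphate buffer pH 7.2; total lipolytic LPL activity read as nmol free fatty acid formed/h/mg protein; pooled data from 6 rats/group, mean ± SD.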

Rattus norvegicus [7] = assay: Antihyperlipidemic activity in HFD-induced hyperlipidemic Charles Foster rat assessed as decrease in plasma LDL-total cholesterol level at 100 mg/kg, po administered for 4 weeks relative to control; type: functional; parameters: scale not given: the % may be the effect or the level left; outline: as §2
Rattus norvegicus [8] = assay: Antihyperlipidemic activity in HFD-induced hyperlipidemic Charles Foster rat assessed as increase in plasma HDL-phospholipid level at 100 mg/kg, po administered for 4 weeks relative to control; type: functional; outline: as §2
Rattus norvegicus [9] = assay: Antihyperlipidemic activity in HFD-induced hyperlipidemic Charles Foster rat assessed as decrease in serum triglyceride level at 100 mg/kg, po administered for 4 weeks relative to control; type: functional; parameters: scale not given: the % may be the effect or the level left
Outline: (§5)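 Male Charles Foster rats (200−225 g): high-fat diet 4 weeks, then diet plus daily dosing 4 weeks. Overnight fast, retro-orbital blood in EDTA (3 mg/mL blood), centrifuged to serum. TC, PL, TG in mg/dL; LCAT as nmol cholesterol released/h/L plasma. Mean ± SD; dosed groups compared with high-fat group, P by significance levels.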

Rattus norvegicus [10] = assay: Antihyperlipidemic activity in HFD-induced hyperlipidemic Charles Foster rat assessed as increase in serum LCAT enzyme level at 100 mg/kg, po administered for 4 weeks relative to control; type: functional; outline: as §5
Rattus norvegicus [11] = assay: Antihyperlipidemic activity in Triton WR-1339-induced hyperlipidemic rat assessed as increase in PHLA enzyme level at 100 mg/kg, po; type: functional; outline: as §3
Rattus norvegicus [12] = assay: Antihyperlipidemic activity in HFD-induced hyperlipidemic Charles Foster rat assessed as decrease in liver total cholesterol level at 100 mg/kg, po administered for 4 weeks relative to control; type: functional; parameters: scale not given: the % may be the effect or the level left; outline: as §1
Rattus norvegicus [13] = assay: Antihyperlipidemic activity in Triton WR-1339-induced hyperlipidemic rat assessed as decrease in plasma triglyceride level at 100 mg/kg, po relative to control; type: functional; parameters: scale not given: the % may be the effect or the level left; outline: as §3
Rattus norvegicus [14] = assay: Antiobesity activity in HFD-induced hyperlipidemic Charles Foster rat assessed as decrease in food efficacy ratio at 100 mg/kg, po administered for 4 weeks; type: functional, organism-based; parameters: dose 100 mg/kg
Outline: (§6)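 Adult male Charles Foster rats given high-fat or normal diet 4 weeks, then diet plus vehicle or daily dosing 4 more weeks, sacrificed at week 8. Body weight gain, food intake, food efficiency ratio (weight gain/food intake over the period), and mesenteric, gonadal, inguinal and perirenal fat-pad weights recorded; mean ± SD, n = 6.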

Rattus norvegicus [15] = assay: Antihyperlipidemic activity in HFD-induced hyperlipidemic Charles Foster rat assessed as increase in [I125]-LDL catabolism in plasma membrane of liver at 100 mg/kg/day, po administered for 4 weeks; type: functional
Outline: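 Rats on 8 weeks total of high-fat diet, dosed daily for the last 4 weeks, then sacrificed. Human serum LDL radiolabeled with I125; specific binding to liver plasma membrane preparation measured as receptor-mediated LDL catabolism. Mean ± SD, n = 6.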

Rattus norvegicus [16] = assay: Antihyperlipidemic activity in HFD-induced hyperlipidemic Charles Foster rat assessed as decrease in liver phospholipid level at 100 mg/kg, po administered for 4 weeks relative to control; type: functional; parameters: scale not given: the % may be the effect or the level left; outline: as §1
Rattus norvegicus [17] = assay: Antihyperlipidemic activity in po dosed Triton WR-1339-induced hyperlipidemic rat assessed as decrease in plasma triglyceride level; type: functional, organism-based; outline: as §3
Rattus norvegicus [18] = assay: Antihyperlipidemic activity in Triton WR-1339-induced hyperlipidemic rat assessed as increase in PHLA enzyme level at 50 mg/kg, po; type: functional; outline: as §4
Rattus norvegicus [19] = assay: Antiobesity activity in HFD-induced hyperlipidemic Charles Foster rat assessed as decrease in inguinal fat-pad at 100 mg/kg, po administered for 4 weeks; type: functional, organism-based; parameters: dose 100 mg/kg; outline: as §6
Rattus norvegicus [20] = assay: Antiobesity activity in HFD-induced hyperlipidemic Charles Foster rat assessed as decrease in gonadal fat-pad at 100 mg/kg, po administered for 4 weeks; type: functional, organism-based; parameters: dose 100 mg/kg; outline: as §6
Rattus norvegicus [21] = assay: Antihyperlipidemic activity in Triton WR-1339-induced hyperlipidemic rat assessed as increase in LCAT enzyme level at 50 mg/kg, po; type: functional; outline: as §4
Rattus norvegicus [22] = assay: Antihyperlipidemic activity in HFD-induced hyperlipidemic Charles Foster rat assessed as increase in plasma HDL-total cholesterol level at 100 mg/kg, po administered for 4 weeks relative to control; type: functional; outline: as §2
Rattus norvegicus [23] = assay: Antiobesity activity in HFD-induced hyperlipidemic Charles Foster rat assessed as decrease in mesenteric fat-pad at 100 mg/kg, po administered for 4 weeks; type: functional, organism-based; parameters: dose 100 mg/kg; outline: as §6
Rattus norvegicus [24] = assay: Antihyperlipidemic activity in Triton WR-1339-induced hyperlipidemic rat assessed as increase in PHLA enzyme level at 150 mg/kg, po; type: functional; outline: as §4
Rattus norvegicus [25] = assay: Antihyperlipidemic activity in Triton WR-1339-induced hyperlipidemic rat assessed as decrease in plasma total cholesterol level at 50 mg/kg, po; type: functional; outline: as §4
Rattus norvegicus [26] = assay: Antihyperlipidemic activity in HFD-induced hyperlipidemic Charles Foster rat assessed as decrease in serum phospholipid level at 100 mg/kg, po administered for 4 weeks relative to control; type: functional; parameters: scale not given: the % may be the effect or the level left; outline: as §5

CCOC(=O)C(C)Oc1ccc(C(c2cn(CC)c3ccccc23)c2cn(CC)c3ccccc23)cc1 (configuration not stated)
Activity (Rattus norvegicus [1]): 27% | Activity (Rattus norvegicus [2]): 21% | Activity (Rattus norvegicus [3]): 12 nmol/h/mL | Activity (Rattus norvegicus [4]): 23% | Activity (Rattus norvegicus [5]): 18 nmol/h/mL | Activity (Rattus norvegicus [6]): 20% | Activity (Rattus norvegicus [7]): 24% | Activity (Rattus norvegicus [8]): 13% | Activity (Rattus norvegicus [9]): 25% | Activity (Rattus norvegicus [10]): 32% | percent increase (Rattus norvegicus [11]): 12% | Activity (Rattus norvegicus [12]): 23% | Activity (Rattus norvegicus [13]): 25% | Activity (Rattus norvegicus [14]): Active | Activity (Rattus norvegicus [15]): 24% | Activity (Rattus norvegicus [16]): 28% | Activity (Rattus norvegicus [17]): Dose-dependent effect | percent increase (Rattus norvegicus [18]): 11% | Activity (Rattus norvegicus [19]): Active | Activity (Rattus norvegicus [20]): Active | Activity (Rattus norvegicus [21]): 8 nmol/h/mL | Activity (Rattus norvegicus [22]): 14% | Activity (Rattus norvegicus [23]): Active | percent increase (Rattus norvegicus [24]): 15% | Activity (Rattus norvegicus [25]): 16 mg/dL | Activity (Rattus norvegicus [26]): 24%

CCOC(=O)CCCOc1ccc(C(c2cn(C)c3ccccc23)c2cn(C)c3ccccc23)cc1
Activity (Rattus norvegicus [1]): 24% | Activity (Rattus norvegicus [2]): 15% | Activity (Rattus norvegicus [3]): 15 nmol/h/mL | Activity (Rattus norvegicus [4]): 14% | Activity (Rattus norvegicus [5]): 21 nmol/h/mL | Activity (Rattus norvegicus [6]): 14% | Activity (Rattus norvegicus [7]): 22% | Activity (Rattus norvegicus [8]): 8% | Activity (Rattus norvegicus [9]): 27% | Activity (Rattus norvegicus [10]): 29% | percent increase (Rattus norvegicus [11]): 15% | Activity (Rattus norvegicus [12]): 26% | Activity (Rattus norvegicus [13]): 27% | Activity (Rattus norvegicus [14]): Active | Activity (Rattus norvegicus [15]): 18% | Activity (Rattus norvegicus [16]): 23% | Activity (Rattus norvegicus [17]): Dose-dependent effect | percent increase (Rattus norvegicus [18]): 10% | Activity (Rattus norvegicus [19]): Active | Activity (Rattus norvegicus [20]): Active | Activity (Rattus norvegicus [21]): 11 nmol/h/mL | Activity (Rattus norvegicus [22]): 12% | Activity (Rattus norvegicus [23]): Active | percent increase (Rattus norvegicus [24]): 20% | Activity (Rattus norvegicus [25]): 15 mg/dL | Activity (Rattus norvegicus [26]): 25%

From ChEMBL document CHEMBL2029264, “Indole-based fibrates as potential hypolipidemic and antiobesity agents” (J Med Chem, 2012)
